Calls of active or inactive are those of the source. The rule behind the calls is not given here.
What was measured:
[1] = biological target: AP2-associated protein kinase 1 (Homo sapiens) (UniProt Q2M2I8); assay: Inhibition of AAK1 (unknown origin) assessed as remaining activity at 1 uM by Kinome scan method relative to control
Outline: (§1)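 Active-site-dependent competition-binding (KINOMEscan) panel of 468 kinases, test compound at 1 μM (from a 10 mM DMSO stock). Read-out is ctrl% = (test signal − positive control signal)/(negative control signal − positive control signal) × 100. DMSO is the negative control (100%) and a control compound is the positive control (0%). Lower ctrl% means tighter binding.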

[2] = system: Tyrosine-protein kinase ABL1 (Homo sapiens), P00519 [T315I]; assay: Inhibition of phosphorylated ABL1 T315I mutant (unknown origin) assessed as remaining activity at 1 uM by Kinome scan method relative to control
[3] = biological target: Ankyrin repeat and protein kinase domain-containing protein 1 (Homo sapiens) (UniProt Q8NFD2); assay: Inhibition of ANKK1 (unknown origin) assessed as remaining activity at 1 uM by Kinome scan method relative to control; outline: as §1
[4] = biological target: Aurora kinase A (Homo sapiens) (UniProt O14965); assay: Inhibition of AURKA (unknown origin) assessed as remaining activity at 1 uM by Kinome scan method relative to control; outline: as §1
Sequence of Aurora kinase A (Homo sapiens) (O14965 whole entry): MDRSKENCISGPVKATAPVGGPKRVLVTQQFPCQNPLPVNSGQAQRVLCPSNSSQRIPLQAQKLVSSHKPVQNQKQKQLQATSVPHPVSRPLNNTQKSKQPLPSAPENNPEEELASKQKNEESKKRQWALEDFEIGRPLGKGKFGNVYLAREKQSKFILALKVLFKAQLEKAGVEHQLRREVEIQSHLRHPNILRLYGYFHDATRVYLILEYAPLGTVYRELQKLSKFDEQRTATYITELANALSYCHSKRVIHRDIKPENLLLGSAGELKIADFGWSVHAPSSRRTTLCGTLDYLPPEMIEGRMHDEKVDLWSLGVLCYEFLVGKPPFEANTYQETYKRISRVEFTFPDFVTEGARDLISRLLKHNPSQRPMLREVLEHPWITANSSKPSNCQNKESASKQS

[5] = biological target: Casein kinase II subunit alpha' (Homo sapiens) (UniProt P19784); assay: Inhibition of CSNK2A2 (unknown origin) assessed as remaining activity at 1 uM by Kinome scan method relative to control
Sequence of Casein kinase II subunit alpha' (Homo sapiens) (P19784 whole entry, looked up): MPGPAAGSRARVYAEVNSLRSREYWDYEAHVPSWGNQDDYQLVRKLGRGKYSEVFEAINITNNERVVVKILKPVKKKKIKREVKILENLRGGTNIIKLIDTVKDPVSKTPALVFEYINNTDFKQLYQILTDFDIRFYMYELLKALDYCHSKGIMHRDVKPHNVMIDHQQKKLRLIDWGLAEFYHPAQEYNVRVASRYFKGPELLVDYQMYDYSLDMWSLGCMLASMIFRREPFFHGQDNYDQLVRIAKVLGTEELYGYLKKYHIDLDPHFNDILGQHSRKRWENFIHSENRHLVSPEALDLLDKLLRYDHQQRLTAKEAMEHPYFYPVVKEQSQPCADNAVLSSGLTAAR
Outline: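 Active-site-dependent competition-binding profiling (KINOMEscan) at 1 μM against a 468-kinase panel; compound supplied from a 10 mM DMSO stock. Read-out is ctrl% = (test signal − positive control signal)/(negative control signal − positive control signal) × 100. DMSO is the negative control (100%) and a control compound the positive control (0%). Lower ctrl% means tighter binding.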

[6] = biological target: Mitogen-activated protein kinase kinase kinase 12 (Homo sapiens) (UniProt Q12852); assay: Inhibition of DLK (unknown origin) assessed as remaining activity at 1 uM by Kinome scan method relative to control
[7] = biological target: Ephrin type-B receptor 2 (Homo sapiens) (UniProt P29323); assay: Inhibition of EPHB2 (unknown origin) assessed as remaining activity at 1 uM by Kinome scan method relative to control
[8] = biological target: Receptor-type tyrosine-protein kinase FLT3 (Homo sapiens) (UniProt P36888); assay: Inhibition of FLT3-autoinnibited (unknown origin) assessed as remaining activity at 1 uM by Kinome scan method relative to control
[9] = biological target: Glycogen synthase kinase-3 beta (Homo sapiens) (UniProt P49841); assay: Inhibition of GSK3beta (unknown origin) assessed as remaining activity at 1 uM by Kinome scan method relative to control
[10] = biological target: Serine/threonine-protein kinase haspin (Homo sapiens) (UniProt Q8TF76); assay: Inhibition of HASPIN (unknown origin) assessed as remaining activity at 1 uM by Kinome scan method relative to control
Sequence of Serine/threonine-protein kinase haspin (Homo sapiens) (Q8TF76 whole entry): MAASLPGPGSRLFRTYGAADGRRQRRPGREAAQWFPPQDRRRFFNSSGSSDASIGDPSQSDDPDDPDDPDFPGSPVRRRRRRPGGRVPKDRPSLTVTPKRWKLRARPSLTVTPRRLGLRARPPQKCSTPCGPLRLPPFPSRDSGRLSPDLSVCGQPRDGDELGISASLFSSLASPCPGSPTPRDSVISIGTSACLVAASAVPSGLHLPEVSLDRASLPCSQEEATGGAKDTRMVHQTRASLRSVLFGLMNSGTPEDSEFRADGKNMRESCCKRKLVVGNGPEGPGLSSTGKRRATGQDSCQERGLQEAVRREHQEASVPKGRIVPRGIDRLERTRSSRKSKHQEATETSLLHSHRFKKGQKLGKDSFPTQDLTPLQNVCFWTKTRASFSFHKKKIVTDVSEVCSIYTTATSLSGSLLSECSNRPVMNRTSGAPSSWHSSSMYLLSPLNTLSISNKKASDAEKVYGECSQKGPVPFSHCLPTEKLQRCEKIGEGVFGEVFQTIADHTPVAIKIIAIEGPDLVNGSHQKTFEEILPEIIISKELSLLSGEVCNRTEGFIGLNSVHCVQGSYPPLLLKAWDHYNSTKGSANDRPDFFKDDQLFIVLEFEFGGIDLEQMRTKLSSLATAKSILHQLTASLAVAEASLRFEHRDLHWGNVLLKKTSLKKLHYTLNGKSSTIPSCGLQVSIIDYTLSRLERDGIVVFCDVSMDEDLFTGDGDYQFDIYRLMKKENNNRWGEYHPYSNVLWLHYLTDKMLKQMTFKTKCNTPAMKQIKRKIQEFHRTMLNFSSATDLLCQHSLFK

[11] = biological target: Homeodomain-interacting protein kinase 4 (Homo sapiens) (UniProt Q8NE63); assay: Inhibition of HIPK4 (unknown origin) assessed as remaining activity at 1 uM by Kinome scan method relative to control
[12] = system: Mast/stem cell growth factor receptor Kit (Homo sapiens), P10721 [D816H]; assay: Inhibition of KIT D816H mutant (unknown origin) assessed as remaining activity at 1 uM by Kinome scan method relative to control
[13] = biological target: MAP kinase-activated protein kinase 2 (Homo sapiens) (UniProt P49137); assay: Inhibition of MAPKAPK2 (unknown origin) assessed as remaining activity at 1 uM by Kinome scan method relative to control
[14] = biological target: Mitogen-activated protein kinase 14 (Homo sapiens) (UniProt Q16539); assay: Inhibition of P38alpha (unknown origin) assessed as remaining activity at 1 uM by Kinome scan method relative to control
Sequence of Mitogen-activated protein kinase 14 (Homo sapiens) (Q16539 whole entry): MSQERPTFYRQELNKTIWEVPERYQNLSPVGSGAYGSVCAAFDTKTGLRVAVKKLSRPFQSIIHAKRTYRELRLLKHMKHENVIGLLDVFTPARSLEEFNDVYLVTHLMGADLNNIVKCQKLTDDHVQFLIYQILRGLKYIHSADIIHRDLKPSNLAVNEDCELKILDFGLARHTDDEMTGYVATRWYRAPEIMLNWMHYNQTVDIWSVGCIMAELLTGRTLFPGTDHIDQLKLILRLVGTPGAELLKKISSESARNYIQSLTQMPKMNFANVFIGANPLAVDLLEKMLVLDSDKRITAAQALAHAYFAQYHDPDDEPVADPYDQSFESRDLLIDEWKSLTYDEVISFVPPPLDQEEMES

[15] = biological target: Serine/threonine-protein kinase PAK 2 (Homo sapiens) (UniProt Q13177); assay: Inhibition of PAK2 (unknown origin) assessed as remaining activity at 1 uM by Kinome scan method relative to control
[16] = biological target: Serine/threonine-protein kinase PAK 5 (Homo sapiens) (UniProt Q9P286); assay: Inhibition of PAK7 (unknown origin) assessed as remaining activity at 1 uM by Kinome scan method relative to control
[17] = biological target: Cyclin-dependent kinase 17 (Homo sapiens) (UniProt Q00537); assay: Inhibition of PCTK2 (unknown origin) assessed as remaining activity at 1 uM by Kinome scan method relative to control
[18] = biological target: Serine/threonine-protein kinase PLK3 (Homo sapiens) (UniProt Q9H4B4); assay: Inhibition of PLK3 (unknown origin) assessed as remaining activity at 1 uM by Kinome scan method relative to control
[19] = biological target: Serine/threonine-protein kinase D2 (Homo sapiens) (UniProt Q9BZL6); assay: Inhibition of PRKD2 (unknown origin) assessed as remaining activity at 1 uM by Kinome scan method relative to control
Sequence of Serine/threonine-protein kinase D2 (Homo sapiens) (Q9BZL6 whole entry): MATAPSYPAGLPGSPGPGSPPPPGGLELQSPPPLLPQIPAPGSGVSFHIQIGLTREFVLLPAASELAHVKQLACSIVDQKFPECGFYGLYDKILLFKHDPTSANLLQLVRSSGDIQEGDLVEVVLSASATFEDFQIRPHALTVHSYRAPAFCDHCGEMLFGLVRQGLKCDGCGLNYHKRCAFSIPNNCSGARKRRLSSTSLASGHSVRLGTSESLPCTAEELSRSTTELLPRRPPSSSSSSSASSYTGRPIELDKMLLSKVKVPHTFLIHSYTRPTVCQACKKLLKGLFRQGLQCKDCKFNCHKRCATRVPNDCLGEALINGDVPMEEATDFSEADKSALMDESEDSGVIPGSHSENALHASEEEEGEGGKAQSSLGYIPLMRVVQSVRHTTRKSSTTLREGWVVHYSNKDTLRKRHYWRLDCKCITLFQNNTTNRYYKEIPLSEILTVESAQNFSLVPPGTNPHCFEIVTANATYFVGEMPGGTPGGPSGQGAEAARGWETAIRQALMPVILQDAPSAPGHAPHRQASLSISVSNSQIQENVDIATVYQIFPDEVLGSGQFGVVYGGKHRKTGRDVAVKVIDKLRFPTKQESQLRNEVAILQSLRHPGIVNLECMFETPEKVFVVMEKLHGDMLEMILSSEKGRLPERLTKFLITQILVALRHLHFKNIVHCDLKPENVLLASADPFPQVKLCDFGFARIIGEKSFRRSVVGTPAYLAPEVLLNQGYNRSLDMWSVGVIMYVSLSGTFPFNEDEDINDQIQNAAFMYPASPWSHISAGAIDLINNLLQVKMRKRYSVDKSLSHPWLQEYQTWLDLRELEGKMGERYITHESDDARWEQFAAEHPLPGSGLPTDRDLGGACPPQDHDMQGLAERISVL

[20] = biological target: cGMP-dependent protein kinase 2 (Homo sapiens) (UniProt Q13237); assay: Inhibition of PRKG2 (unknown origin) assessed as remaining activity at 1 uM by Kinome scan method relative to control
Sequence of cGMP-dependent protein kinase 2 (Homo sapiens) (Q13237 whole entry): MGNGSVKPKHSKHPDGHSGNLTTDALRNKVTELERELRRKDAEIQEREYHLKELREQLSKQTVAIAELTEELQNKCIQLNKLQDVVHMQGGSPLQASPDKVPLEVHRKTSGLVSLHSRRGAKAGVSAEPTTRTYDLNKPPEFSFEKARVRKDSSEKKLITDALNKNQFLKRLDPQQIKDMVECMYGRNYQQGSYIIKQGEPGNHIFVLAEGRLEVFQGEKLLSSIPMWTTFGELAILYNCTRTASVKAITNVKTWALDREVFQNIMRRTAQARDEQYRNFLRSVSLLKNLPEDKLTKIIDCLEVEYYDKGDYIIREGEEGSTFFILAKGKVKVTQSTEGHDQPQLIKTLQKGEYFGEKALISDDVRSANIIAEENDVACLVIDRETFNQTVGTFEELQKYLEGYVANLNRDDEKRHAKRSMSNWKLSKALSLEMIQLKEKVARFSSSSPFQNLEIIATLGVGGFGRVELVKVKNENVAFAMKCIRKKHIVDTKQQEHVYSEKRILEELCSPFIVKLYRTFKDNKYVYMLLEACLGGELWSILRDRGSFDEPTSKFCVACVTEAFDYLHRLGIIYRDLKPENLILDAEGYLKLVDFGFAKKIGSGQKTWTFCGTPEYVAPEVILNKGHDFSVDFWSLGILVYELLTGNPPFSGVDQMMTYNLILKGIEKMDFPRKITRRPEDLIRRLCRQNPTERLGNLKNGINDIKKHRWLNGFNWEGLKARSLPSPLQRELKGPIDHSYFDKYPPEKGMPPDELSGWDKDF

[21] = system: Proto-oncogene tyrosine-protein kinase receptor Ret (Homo sapiens), P07949 [M918T]; assay: Inhibition of RET M918T (unknown origin) assessed as remaining activity at 1 uM by Kinome scan method relative to control
[22] = biological target: Serine/threonine-protein kinase SIK2 (Homo sapiens) (UniProt Q9H0K1); assay: Inhibition of SIK2 (unknown origin) assessed as remaining activity at 1 uM by Kinome scan method relative to control
[23] = biological target: Serine/threonine-protein kinase 33 (Homo sapiens) (UniProt Q9BYT3); assay: Inhibition of STK33 (unknown origin) assessed as remaining activity at 1 uM by Kinome scan method relative to control
Sequence of Serine/threonine-protein kinase 33 (Homo sapiens) (Q9BYT3 whole entry, looked up): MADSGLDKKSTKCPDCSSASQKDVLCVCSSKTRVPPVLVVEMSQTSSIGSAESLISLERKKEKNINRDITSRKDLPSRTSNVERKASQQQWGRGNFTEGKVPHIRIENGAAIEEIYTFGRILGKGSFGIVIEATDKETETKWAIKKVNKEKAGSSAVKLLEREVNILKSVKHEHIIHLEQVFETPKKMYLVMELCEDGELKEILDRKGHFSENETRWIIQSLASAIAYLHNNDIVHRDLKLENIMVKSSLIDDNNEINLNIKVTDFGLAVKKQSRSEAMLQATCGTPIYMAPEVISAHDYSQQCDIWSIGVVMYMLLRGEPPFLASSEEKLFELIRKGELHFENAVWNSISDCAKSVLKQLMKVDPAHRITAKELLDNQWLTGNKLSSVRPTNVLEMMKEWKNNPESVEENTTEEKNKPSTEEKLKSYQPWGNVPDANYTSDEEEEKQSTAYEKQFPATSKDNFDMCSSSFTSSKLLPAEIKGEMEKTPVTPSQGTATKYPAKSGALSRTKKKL

[24] = biological target: Transient receptor potential cation channel subfamily M member 6 (Homo sapiens) (UniProt Q9BX84); assay: Inhibition of TRPM6 (unknown origin) assessed as remaining activity at 1 uM by Kinome scan method relative to control
[25] = Inhibition of phosphorylated ABL1 T315I mutant (unknown origin) in presence of ATP by enzymatic assay; set-up: species or system Homo sapiens
[26] = MRT (0 to infinity) in male Sprague-Dawley rat at 5 mg/kg, iv measured for 24 hrs by LC-MS/MS analysis; assay type: ADME, organism-based; settings: in vivo
Mus musculus [27] = assay: In vivo inhibition of MST1/2 in wild-type Mst1fl/fl Mst2fl/fl mouse assessed as decrease in MOB1 phosphorylation level at 1 mg/kg, ip administrated daily for 7 days by immunoblot analysis; assay type: functional, organism-based; settings: Liver, time 7.0 day
Mus musculus [28] = assay: Protection against human hepatocyte transplanted FRG mouse assessed as increase in FAH level at 1 mg/kg, ip administrated once a daily for 28 days by H&E staining based immunohistochemical analysis; assay type: functional, organism-based; settings: Liver, time 28.0 day
[29] = Toxicity in mouse assessed as cancer cell growth at 1 mg/kg, ip administered for 2 months; assay type: organism-based; settings: in vivo, 1460 h
Outline: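 Wild-type mice were given 1 mg/kg i.p. daily for 2 months and examined for cancer growth and serum α-fetoprotein.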

Sequence of AP2-associated protein kinase 1 (Homo sapiens) (Q2M2I8 whole entry, looked up): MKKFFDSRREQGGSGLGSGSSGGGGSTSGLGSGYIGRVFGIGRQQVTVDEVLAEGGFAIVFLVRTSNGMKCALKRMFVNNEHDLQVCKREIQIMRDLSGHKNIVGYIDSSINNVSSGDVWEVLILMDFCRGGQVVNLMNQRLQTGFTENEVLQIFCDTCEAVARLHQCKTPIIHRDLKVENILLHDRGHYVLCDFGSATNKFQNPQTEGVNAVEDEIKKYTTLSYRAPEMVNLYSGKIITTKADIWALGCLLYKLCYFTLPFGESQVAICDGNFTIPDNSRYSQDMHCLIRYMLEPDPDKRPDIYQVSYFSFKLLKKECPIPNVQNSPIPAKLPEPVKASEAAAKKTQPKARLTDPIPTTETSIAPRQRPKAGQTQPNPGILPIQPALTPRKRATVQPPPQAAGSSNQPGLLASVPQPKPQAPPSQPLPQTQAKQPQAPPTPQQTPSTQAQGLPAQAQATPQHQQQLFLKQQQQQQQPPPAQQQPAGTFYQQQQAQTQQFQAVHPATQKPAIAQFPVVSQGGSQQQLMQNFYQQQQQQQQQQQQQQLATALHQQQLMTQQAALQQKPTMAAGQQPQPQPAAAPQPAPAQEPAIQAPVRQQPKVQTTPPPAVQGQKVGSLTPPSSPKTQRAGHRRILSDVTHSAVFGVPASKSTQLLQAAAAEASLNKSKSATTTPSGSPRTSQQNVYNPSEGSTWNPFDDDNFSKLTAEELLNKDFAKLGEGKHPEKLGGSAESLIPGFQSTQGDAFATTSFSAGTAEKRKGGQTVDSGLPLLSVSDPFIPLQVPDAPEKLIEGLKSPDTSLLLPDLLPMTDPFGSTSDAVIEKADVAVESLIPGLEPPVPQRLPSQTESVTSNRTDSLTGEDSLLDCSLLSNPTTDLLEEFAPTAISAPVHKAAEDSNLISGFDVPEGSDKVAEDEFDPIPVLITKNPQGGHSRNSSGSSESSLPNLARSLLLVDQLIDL

With CN1C(=O)c2sccc2N(C)c2nc(Nc3ccc(S(N)(=O)=O)cc3)ncc21 the Activity [1] was 100%, the Activity [2] was 1.6% and the Activity [3] was 41%. The Activity [4] was 0.05%, the Activity [5] was 97% and the Activity [6] was 85%. It also gave an Activity [7] of 100%, an Activity [8] of 100% and an Activity [9] of 100%. It also gave an Activity [10] of 96%, an Activity [11] of 94% and an Activity [12] of 85%. For the same molecule, the Activity [13] was 91%, the Activity [14] was 88% and the Activity [15] was 84%. The Activity [16] was 85%, the Activity [17] was 86% and the Activity [18] was 99%. For the same molecule, the Activity [19] was 87%, the Activity [20] was 95% and the Activity [21] was 78%. The Activity [22] was 100%, the Activity [23] was 97% and the Activity [24] was 94%. For the same molecule, the IC50 [25] was 16.6 nM, the MRT inf [26] was 1.36 h and the inhibition (Mus musculus [27]) was “Active”. For the same molecule, the Activity (Mus musculus [28]) was “Active” and the Activity [29] was “Non-Toxic”.

From ChEMBL document CHEMBL5705905, “Pharmacological targeting of kinases MST1 and MST2 augments tissue repair and regeneration” (Sci Transl Med, 2016)
